Format in all cases: functional
What all share (details): for CC50: read-out: LC50 (the source's name)

In one assay the test system is MDA-MB-231. In words: Cytotoxicity against human MDA-MB-231 cells by SRB assay. The method in brief:
(§1)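 Human tumor cell line (A-549 lung carcinoma, HT-29 colon adenocarcinoma, MDA-MB-231 mammary gland adenocarcinoma) growth and viability measured by colorimetric sulforhodamine B (SRB) staining. Parameters derived were GI50 (50% growth inhibition), TGI (total growth inhibition) and LC50 (50% cell killing).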
(In general: The SRB assay estimates cell density from bound dye.)

A further assay concerns HT-29. In words: Cytotoxicity against human HT-29 cells by SRB assay. The method in brief: as §1
The next assay has as its system A549. The experiment in a line: Cytotoxicity against human A549 cells by SRB assay. A digest of the protocol:
as §1

The source of these data is ChEMBL document CHEMBL1158750, “Merosesquiterpenes from two sponges of the genus Dysidea” (2005).

Broadly, the GI50 is the concentration that inhibits growth by half. Low readings indicate more potent growth inhibition, high ones less potent growth inhibition. As usually defined, the TGI is the concentration at which net growth stops. Low readings indicate more potent growth arrest, high ones less potent growth arrest.

As for `CC1=CC[C@H]2C(C)(C)CCC[C@]2(C)[C@H]1C[C@H]1C(=O)C=C[C@@H]1O` [DYSIENONE], the figures for the concentration for 50% growth inhibition (GI50) with MDA-MB-231, with HT-29 and in the assay with A549 were 15.2 µM, 13.6 µM and 12.9 µM, respectively. The TGI was found to be 16.5 µM in the assay with MDA-MB-231, 14.2 µM with HT-29 and 13.6 µM in the assay on A549. Also, the CC50 in the assay with MDA-MB-231 came to 17.9 µM; with HT-29 it was 15.2 µM; in the assay with A549, 14.2 µM.
For `CC1(C)CCC[C@]2(C)[C@@H](Cc3cc(O)ccc3O)[C@](C)(O)CC[C@@H]12`, the 50% growth inhibitory concentration (GI50) in the assay on MDA-MB-231 is 27.7 µM; with A549 it was 17.4 µM.
For `CC(=O)Oc1ccc(O)c(C[C@H]2C(C)=CC[C@H]3C(C)(C)CCC[C@]23C)c1O`, in the assay with MDA-MB-231, the 50% growth inhibitory concentration (GI50) was 10.5 µM, the TGI is 11 µM and the CC50 turned out to be 11.8 µM. For the same compound, in the assay with HT-29, the concentration for 50% growth inhibition (GI50) was determined as 11.3 µM, net growth stopped (TGI) at 12.6 µM and the CC50 came out at 14 µM. In the assay on A549, growth was halved (GI50) at 10.5 µM, total growth inhibition (TGI) required 11 µM and the CC50 came to 11.8 µM.
On to `C=C1CCC[C@H]2[C@](C)(Cc3cc(OC(C)=O)ccc3O)[C@@H](C)CC[C@]12C`, for which the GI50 in the assay on MDA-MB-231 amounted to 21 µM; with A549, 25.5 µM.
